Species: Mus musculus
Experiment: Lethal dose against DBA/2 mice was determined.
Assay type: functional
Conditions: not given

Row | Compound | LD50
1 | NCCNCCCCCCNc1cccc2c1C(=O)c1ccccc1C2=O | 200 mg/kg
2 | NCCCCNc1cccc2c1C(=O)c1ccccc1C2=O | 200 mg/kg
3 | NCCCCCCNc1cccc2c1C(=O)c1ccccc1C2=O | 133 mg/kg
4 | CISPLATIN | 6.6 mg/kg
5 | [[2-[[2-(Anthraquinon-1-ylamino)ethyl]amino]ethyl]-amine-N,N']dichloroplatinum | > 28 mg/kg
6 | [[2-[[3-(Anthraquinon-1-ylamino)propyl]amino]ethyl]-amine-N,N']dichloroplatinum | > 28 mg/kg
7 | [[2-[[3-(Anthraquinon-1-yloxy)propyl]amino]ethyl]-amine-N,N']dichloroplatinum | > 28 mg/kg

Tested on: P388
Experiment: In vitro inhibition of P388 murine leukemia cell (R/ADR) growth
Assay type: functional
Conditions: Mus musculus
Procedure, shortened: (§1)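 P388 murine leukemia cells (S/ADR) or multidrug-resistant P388/ADR subline (R/ADR), kept exponential in suspension in RPMI 1640 + 10% heat-inactivated FCS, 10 μM 2-mercaptoethanol, penicillin/streptomycin; seeded 10⁵ cells/mL, exposed to graded concentrations for 4 days. Density counted daily by Coulter counter; growth rate from linear regression of log density vs time, expressed as % of control; ED50 read from dose-effect curves.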

Row | Compound | ED50
8 | CISPLATIN | 1.4 µM
9 | Pt(en)Cl2 | 20 µM
10 | [[2-[[2-(Anthraquinon-1-ylamino)ethyl]amino]ethyl]-amine-N,N']dichloroplatinum | > 60 µM
11 | [[2-[[2-(Anthraquinon-1-ylamino)ethyl]amino]ethyl]-amine-N,N']diiodoplatinum | 12 µM
12 | [[2-[[3-(Anthraquinon-1-ylamino)propyl]amino]ethyl](2-hydroxyethyl)-amine-N,N']dichloroplatinum | > 60 µM
13 | [[2-[[3-(Anthraquinon-1-ylamino)propyl]amino]ethyl]-amine-N,N']dichloroplatinum | > 60 µM
14 | [[2-[[3-(Anthraquinon-1-yloxy)propyl]amino]ethyl]-amine-N,N']dichloroplatinum | 12 µM
15 | [[2-[[6-(Anthraquinon-1-ylamino)hexyl]amino]ethyl]-amine-N,N']dichloroplatinum | > 60 µM
16 | cis-Bis[[3-(anthraquinon-1-ylamino)butyl]amide]dichloroplatinum | > 60 µM
17 | cis-Bis[[3-(anthraquinon-1-ylamino)butyl]amide]diiodoplatinum | > 60 µM
18 | cis-Bis[[3-(anthraquinon-1-ylamino)dodecyl]amide]dichloroplatinum | > 60 µM
19 | cis-Bis[[3-(anthraquinon-1-ylamino)dodecyl]amide]diiodoplatinum | > 60 µM
20 | cis-Bis[[3-(anthraquinon-1-ylamino)hexyl]amide]dichloroplatinum | > 60 µM
21 | cis-Bis[[3-(anthraquinon-1-ylamino)hexyl]amide]diiodoplatinum | > 60 µM
22 | cis-Bis[[3-(anthraquinon-1-ylamino)propyl]amide]diiodoplatinum | > 60 µM
23 | cis-Bis[[3-(anthraquinon-1-yloxy)propyl]amide]dichloroplatinum | > 10 µM
24 | cis-Bis[[3-(anthraquinon-1-yloxy)propyl]amide]diiodoplatinum | > 10 µM

Same assay, conditions: Mus musculus, read-out: ED50 (the source's name)

Row | EC50 | Compound
25 | > 10 µM | O=C1c2ccccc2C(=O)c2c(NCCCNCCNCCO)cccc21
26 | > 60 µM | NCCNCCOCCOc1cccc2c1C(=O)c1ccccc1C2=O
27 | > 10 µM | NCCCOc1cccc2c1C(=O)c1ccccc1C2=O
28 | 20 µM | NCCCCCCCCCCCCNc1cccc2c1C(=O)c1ccccc1C2=O
29 | 8 µM | NCCNCCCNc1cccc2c1C(=O)c1ccccc1C2=O
30 | 45 µM | NCCCNc1cccc2c1C(=O)c1ccccc1C2=O
31 | 60 µM | NCCNCCCOc1cccc2c1C(=O)c1ccccc1C2=O
32 | 8 µM | NCCNCCNc1cccc2c1C(=O)c1ccccc1C2=O

Row | Compound | EC50
33 | NCCNCCCCCCNc1cccc2c1C(=O)c1ccccc1C2=O | 8 µM
34 | NCCCCNc1cccc2c1C(=O)c1ccccc1C2=O | 50 µM
35 | NCCCCCCNc1cccc2c1C(=O)c1ccccc1C2=O | 45 µM

Tested on: P388
Experiment: In vitro inhibition of P388 murine leukemia cell (S/ADR) growth
Assay type: functional
Conditions: Mus musculus
Procedure, shortened: as §1

Row | Compound | ED50
36 | CISPLATIN | 0.19 µM
37 | Pt(en)Cl2 | 6 µM
38 | [[2-[[2-(Anthraquinon-1-ylamino)ethyl]amino]ethyl]-amine-N,N']dichloroplatinum | 0.2 µM
39 | [[2-[[2-(Anthraquinon-1-ylamino)ethyl]amino]ethyl]-amine-N,N']diiodoplatinum | 4.5 µM
40 | [[2-[[3-(Anthraquinon-1-ylamino)propyl]amino]ethyl](2-hydroxyethyl)-amine-N,N']dichloroplatinum | > 30 µM
41 | [[2-[[3-(Anthraquinon-1-ylamino)propyl]amino]ethyl]-amine-N,N']dichloroplatinum | 0.45 µM
42 | [[2-[[3-(Anthraquinon-1-yloxy)propyl]amino]ethyl]-amine-N,N']dichloroplatinum | 0.45 µM
43 | [[2-[[6-(Anthraquinon-1-ylamino)hexyl]amino]ethyl]-amine-N,N']dichloroplatinum | 45 µM
44 | cis-Bis[[3-(anthraquinon-1-ylamino)butyl]amide]dichloroplatinum | 8 µM
45 | cis-Bis[[3-(anthraquinon-1-ylamino)butyl]amide]diiodoplatinum | 40 µM
46 | cis-Bis[[3-(anthraquinon-1-ylamino)dodecyl]amide]dichloroplatinum | 60 µM
47 | cis-Bis[[3-(anthraquinon-1-ylamino)dodecyl]amide]diiodoplatinum | 60 µM
48 | cis-Bis[[3-(anthraquinon-1-ylamino)hexyl]amide]dichloroplatinum | > 60 µM
49 | cis-Bis[[3-(anthraquinon-1-ylamino)hexyl]amide]diiodoplatinum | > 60 µM
50 | cis-Bis[[3-(anthraquinon-1-ylamino)propyl]amide]diiodoplatinum | 40 µM
51 | cis-Bis[[3-(anthraquinon-1-yloxy)propyl]amide]dichloroplatinum | > 10 µM
52 | cis-Bis[[3-(anthraquinon-1-yloxy)propyl]amide]diiodoplatinum | > 10 µM

Same assay, conditions: Mus musculus, read-out: ED50 (the source's name)

Row | EC50 | Compound
53 | 20 µM | O=C1c2ccccc2C(=O)c2c(NCCCNCCNCCO)cccc21
54 | 0.2 µM | NCCNCCOCCOc1cccc2c1C(=O)c1ccccc1C2=O
55 | 10 µM | NCCCOc1cccc2c1C(=O)c1ccccc1C2=O
56 | 60 µM | NCCCCCCCCCCCCNc1cccc2c1C(=O)c1ccccc1C2=O
57 | 4.5 µM | NCCNCCCNc1cccc2c1C(=O)c1ccccc1C2=O
58 | 20 µM | NCCCNc1cccc2c1C(=O)c1ccccc1C2=O
59 | 6 µM | NCCNCCCOc1cccc2c1C(=O)c1ccccc1C2=O
60 | 4.5 µM | NCCNCCNc1cccc2c1C(=O)c1ccccc1C2=O

Row | Compound | EC50
61 | NCCNCCCCCCNc1cccc2c1C(=O)c1ccccc1C2=O | 4.5 µM
62 | NCCCCNc1cccc2c1C(=O)c1ccccc1C2=O | 40 µM
63 | NCCCCCCNc1cccc2c1C(=O)c1ccccc1C2=O | 45 µM

Tested on: not listed separately
Experiment: T/C ratio of the compound
Assay type: functional
Conditions: not given

Row | Compound | T/C
64 | CISPLATIN | 134

Tested on: not listed separately
Experiment: T/C ratio with the optimal dose mg/Kg in parenthesis.
Assay type: functional
Conditions: not given

Row | Compound | T/C
65 | [[2-[[2-(Anthraquinon-1-ylamino)ethyl]amino]ethyl]-amine-N,N']dichloroplatinum | 126
66 | [[2-[[3-(Anthraquinon-1-ylamino)propyl]amino]ethyl]-amine-N,N']dichloroplatinum | 130
67 | [[2-[[3-(Anthraquinon-1-yloxy)propyl]amino]ethyl]-amine-N,N']dichloroplatinum | 120
